Experimental findings from ChEMBL document CHEMBL1149200, “Toxic effects of natural piperine and its derivatives on epimastigotes and amastigotes of Trypanosoma cruzi” (Bioorg Med Chem Lett, 2004) are described below.

In assay [1] the test system is Trypanosoma cruzi. Description: In vitro growth inhibition of epimastigotes of Trypanosoma cruzi. It counts as functional, organism-based. The gist of the method:
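Y-strain epimastigotes were grown in axenic culture and proliferation was measured. Compounds came from 10 mg mL-1 DMSO stocks, diluted 1:2 serially in medium to final levels of 0.76–25, each in triplicate. IC50 was derived by linear regression.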

For assay [2], the system named is Trypanosoma cruzi. Description: In vitro growth inhibition of amastigotes of Trypanosoma cruzi. It counts as functional, organism-based. Summed up: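 Intracellular amastigotes, Y-strain, in in vitro infected murine peritoneal macrophages. Compounds were held as 10 mg mL-1 DMSO stocks and serially diluted in medium before use. Read-out was the reduction in intracellular amastigote number. IC50 was obtained by linear regression.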

Some results are limits rather than exact numbers.

As for `O=C(CCCCc1ccc2c(c1)OCO2)N1CCCCC1` [TETRAHYDROPIPERINE], the IC50 came to 19.4 µM in the assay on Trypanosoma cruzi [1] and 11.5 µM in the assay on Trypanosoma cruzi [2]. Regarding `O=C(/C=C/c1ccc2c(c1)OCO2)N1CCOCC1`, the IC50 in the assay with Trypanosoma cruzi [1] was above 95.8 µM. On the same count and under the same terms, the value for `O=C(O)/C=C/C=C/c1ccc2c(c1)OCO2` [PIPERIC ACID] was above 115 µM; that for `COc1ccc(CCNC(=O)/C=C/C=C/c2ccc3c(c2)OCO3)cc1OC` was above 65.6 µM. `O=C(/C=C/C=C/C=C/c1ccc2c(c1)OCO2)N1CCCCC1`: the IC50 with Trypanosoma cruzi [1] is 10.7 µM; with Trypanosoma cruzi [2], 7.4 µM. `C(/C=C/c1ccc2c(c1)OCO2)=C\CN1CCCCC1`: the IC50 was 17.5 µM in the assay on Trypanosoma cruzi [1] and 9.63 µM in the assay with Trypanosoma cruzi [2]. Take `CN1CCN(C(=O)/C=C/C=C/c2ccc3c(c2)OCO3)CC1`: in the assay with Trypanosoma cruzi [1], the IC50 was above 83.3 µM. Regarding `O=C(Cn1ccnc1[N+](=O)[O-])NCc1ccccc1` [BENZNIDAZOLE], in the assay with Trypanosoma cruzi [2], the IC50 amounted to 2.58 µM. Take `O=C(/C=C/C=C/c1ccc2c(c1)OCO2)N1CCOCC1`: the IC50 with Trypanosoma cruzi [1] came out at 56.1 µM; in the assay with Trypanosoma cruzi [2], 5.71 µM. Turning to `O=C(/C=C/c1ccc2c(c1)OCO2)N1CCCCC1` [ILEPCIMIDE], the IC50 in the assay with Trypanosoma cruzi [1] was above 96.5 µM.

Compound `O=C(/C=C/C=C/c1ccc2c(c1)OCO2)NCc1ccccc1` returned an IC50 in the assay on Trypanosoma cruzi [1] above 81.4 µM. `O=C(/C=C/C=C/c1ccc2c(c1)OCO2)OC1CCCCC1` had an IC50 in the assay with Trypanosoma cruzi [1] above 83.3 µM.

Regarding `CC(C)N(C(=O)/C=C/C=C/c1ccc2c(c1)OCO2)C(C)C`, the IC50 in the assay with Trypanosoma cruzi [1] stood at 14.8 µM; in the assay on Trypanosoma cruzi [2], 7.77 µM.

Broadly, the IC50 is the concentration at which inhibition is half-maximal. A low value points to greater potency.
